Measurements reported in the M2OR odorant receptor database.

How the values were obtained:
Settings in all cases: stereoisomer not certain
OR10R2 (Homo sapiens) = target: T1, OR10R2 (Homo sapiens) (UniProt Q8NGX6)
T1 sequence (whole entry): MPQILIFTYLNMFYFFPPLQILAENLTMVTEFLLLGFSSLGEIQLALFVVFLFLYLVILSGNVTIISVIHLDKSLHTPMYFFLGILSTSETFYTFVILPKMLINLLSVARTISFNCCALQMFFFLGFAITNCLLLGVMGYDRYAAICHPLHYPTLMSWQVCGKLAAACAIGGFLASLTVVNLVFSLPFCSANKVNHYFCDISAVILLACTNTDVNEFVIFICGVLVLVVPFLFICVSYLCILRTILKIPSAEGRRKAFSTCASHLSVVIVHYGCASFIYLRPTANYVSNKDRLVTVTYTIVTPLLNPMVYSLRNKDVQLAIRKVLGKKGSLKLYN
Method in brief: (§1)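 Each receptor–molecule pair is labelled responsive or non-responsive (inactive) according to whether the original authors judged the measured signal statistically different from baseline. The data were taken from the main text and supplementary material of published papers and checked for typos and inconsistencies. Assay methods differed by source, with transient luciferase assays in mammalian cell lines being common.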

OR10S1 (Homo sapiens) = target: T2, OR10S1 (Homo sapiens) (UniProt Q8NGN2)
T2 sequence (whole entry): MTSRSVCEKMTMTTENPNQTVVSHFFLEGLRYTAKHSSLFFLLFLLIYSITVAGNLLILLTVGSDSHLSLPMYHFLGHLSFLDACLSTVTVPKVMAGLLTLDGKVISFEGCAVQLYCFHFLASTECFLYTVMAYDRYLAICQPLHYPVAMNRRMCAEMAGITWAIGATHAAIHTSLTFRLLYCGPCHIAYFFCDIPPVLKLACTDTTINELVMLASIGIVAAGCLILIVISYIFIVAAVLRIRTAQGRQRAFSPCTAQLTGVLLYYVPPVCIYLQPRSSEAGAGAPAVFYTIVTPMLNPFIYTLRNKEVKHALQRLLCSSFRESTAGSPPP
Method in brief: as §1

OR10T2 (Homo sapiens) = target: T3, OR10T2 (Homo sapiens) (UniProt Q8NGX3)
T3 sequence (whole entry): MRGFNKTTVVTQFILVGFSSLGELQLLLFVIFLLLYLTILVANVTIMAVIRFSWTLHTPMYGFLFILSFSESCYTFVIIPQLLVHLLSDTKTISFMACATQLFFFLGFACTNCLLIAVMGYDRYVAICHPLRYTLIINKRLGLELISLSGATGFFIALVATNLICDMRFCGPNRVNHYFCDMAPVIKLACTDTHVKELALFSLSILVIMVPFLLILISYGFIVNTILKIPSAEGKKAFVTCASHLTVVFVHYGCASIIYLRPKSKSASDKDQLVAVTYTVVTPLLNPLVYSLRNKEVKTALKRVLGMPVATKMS
Method in brief: as §1

OR10V1 (Homo sapiens) = target: T4, OR10V1 (Homo sapiens) (UniProt Q8NGI7)
T4 sequence (whole entry): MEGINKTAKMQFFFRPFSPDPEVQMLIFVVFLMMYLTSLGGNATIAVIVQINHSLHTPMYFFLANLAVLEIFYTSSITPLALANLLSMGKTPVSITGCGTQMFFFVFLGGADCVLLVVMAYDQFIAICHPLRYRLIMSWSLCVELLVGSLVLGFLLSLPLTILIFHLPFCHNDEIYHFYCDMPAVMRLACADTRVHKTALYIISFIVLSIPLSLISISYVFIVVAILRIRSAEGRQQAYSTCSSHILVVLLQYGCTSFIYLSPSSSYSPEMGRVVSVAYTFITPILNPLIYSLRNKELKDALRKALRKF
Method in brief: as §1

OR10W1 (Homo sapiens) = target: T5, OR10W1 (Homo sapiens) (UniProt Q8NGF6)
T5 sequence (whole entry): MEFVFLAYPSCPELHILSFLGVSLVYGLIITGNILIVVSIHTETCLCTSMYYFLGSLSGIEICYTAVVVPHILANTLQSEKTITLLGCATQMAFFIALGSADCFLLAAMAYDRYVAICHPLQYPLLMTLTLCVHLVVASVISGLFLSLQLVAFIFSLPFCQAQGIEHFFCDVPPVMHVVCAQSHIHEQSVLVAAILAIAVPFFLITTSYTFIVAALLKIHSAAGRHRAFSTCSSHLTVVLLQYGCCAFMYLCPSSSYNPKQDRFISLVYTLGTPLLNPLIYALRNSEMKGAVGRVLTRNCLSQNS
Method in brief: as §1

OR10X1 (Homo sapiens) = target: T6, OR10X1 (Homo sapiens) (UniProt Q8NGY0)
T6 sequence (whole entry): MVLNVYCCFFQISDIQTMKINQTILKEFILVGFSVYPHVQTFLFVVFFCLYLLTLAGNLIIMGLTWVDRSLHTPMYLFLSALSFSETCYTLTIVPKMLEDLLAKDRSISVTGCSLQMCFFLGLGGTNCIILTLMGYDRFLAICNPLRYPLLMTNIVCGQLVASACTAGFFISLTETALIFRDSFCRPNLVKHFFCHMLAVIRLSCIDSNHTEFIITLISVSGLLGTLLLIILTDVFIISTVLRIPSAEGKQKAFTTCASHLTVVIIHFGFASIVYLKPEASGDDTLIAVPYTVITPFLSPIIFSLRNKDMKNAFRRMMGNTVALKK
Method in brief: as §1

OR10Z1 (Homo sapiens) = target: T7, OR10Z1 (Homo sapiens) (UniProt Q8NGY1)
T7 sequence (whole entry): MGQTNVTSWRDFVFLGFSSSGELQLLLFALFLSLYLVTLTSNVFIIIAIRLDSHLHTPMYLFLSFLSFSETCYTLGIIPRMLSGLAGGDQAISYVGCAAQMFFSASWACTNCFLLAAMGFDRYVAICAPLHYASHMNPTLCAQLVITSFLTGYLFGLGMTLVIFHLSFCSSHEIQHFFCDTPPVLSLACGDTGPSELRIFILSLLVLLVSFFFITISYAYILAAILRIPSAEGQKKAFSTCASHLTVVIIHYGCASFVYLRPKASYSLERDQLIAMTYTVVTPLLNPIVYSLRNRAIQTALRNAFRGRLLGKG
Method in brief: as §1

OR11A1 (Homo sapiens) = target: T8, OR11A1 (Homo sapiens) (UniProt Q9GZK7)
T8 sequence (whole entry): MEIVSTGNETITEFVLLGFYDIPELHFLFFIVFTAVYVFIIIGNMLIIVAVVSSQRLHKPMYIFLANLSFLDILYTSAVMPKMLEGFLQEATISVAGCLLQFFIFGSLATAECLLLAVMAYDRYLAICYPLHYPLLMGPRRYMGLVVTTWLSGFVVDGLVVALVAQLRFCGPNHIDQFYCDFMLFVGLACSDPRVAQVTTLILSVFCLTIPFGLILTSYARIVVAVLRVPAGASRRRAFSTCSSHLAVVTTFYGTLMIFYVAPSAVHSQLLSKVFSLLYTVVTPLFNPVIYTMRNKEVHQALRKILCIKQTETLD
Method in brief: as §1

OR11G2 (Homo sapiens) = target: T9, OR11G2 (Homo sapiens) (UniProt Q8NGC1)
T9 sequence (whole entry): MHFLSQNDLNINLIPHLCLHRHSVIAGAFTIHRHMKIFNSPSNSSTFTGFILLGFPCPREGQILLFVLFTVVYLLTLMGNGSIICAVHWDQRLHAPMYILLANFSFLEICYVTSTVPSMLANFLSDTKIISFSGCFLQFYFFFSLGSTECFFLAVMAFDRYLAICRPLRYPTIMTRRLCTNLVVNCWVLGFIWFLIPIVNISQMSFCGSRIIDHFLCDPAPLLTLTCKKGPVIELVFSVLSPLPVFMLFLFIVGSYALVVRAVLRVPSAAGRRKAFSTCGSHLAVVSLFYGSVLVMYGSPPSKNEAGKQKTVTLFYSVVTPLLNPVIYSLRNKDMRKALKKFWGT
Method in brief: as §1

OR11H1 (Homo sapiens) = target: T10, OR11H1 (Homo sapiens) (UniProt Q8NG94)
T10 sequence (whole entry): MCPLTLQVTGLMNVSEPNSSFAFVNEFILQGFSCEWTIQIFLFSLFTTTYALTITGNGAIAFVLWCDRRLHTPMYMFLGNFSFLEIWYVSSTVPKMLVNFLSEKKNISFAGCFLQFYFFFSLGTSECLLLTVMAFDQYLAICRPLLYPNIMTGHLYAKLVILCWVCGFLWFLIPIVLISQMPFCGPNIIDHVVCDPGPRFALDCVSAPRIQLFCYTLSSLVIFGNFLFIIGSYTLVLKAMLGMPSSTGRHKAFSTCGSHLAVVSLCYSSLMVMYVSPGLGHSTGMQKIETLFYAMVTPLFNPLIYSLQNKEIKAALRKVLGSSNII
Method in brief: as §1

Measured: odorant receptor agonist call;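 further: active if original authors judged signal statistically different from baseline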

CCCCCC(S)C(C)CO (stereo not given)
inactive: all assays above
